Sampled rows, rich in hits. Any-hit rate of the full collection: about 2.2%.
GalR3 antag: GalR3 antagonists in HEK293 cells, primary screen, cell-based, fluorescence readout | 0.44% of 360,000 active | inhibition, % at 3 µM | HEK293 GalR3-CNG cAMP membrane potential fluorescence; galR3 body fused to GalR1 C-terminus | Galanin receptor type 3 (Homo sapiens), O60755 | AID 651719, 2012;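 active = inhibition above the screen-wide average plus 3 SD, cut at about 13% in these data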;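 also: forskolin and galanin both at EC90 stimulate the cells; cAMP rise reported by CNG channel membrane potential dye signal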
Target sequence (O60755 1-299 limits assumed): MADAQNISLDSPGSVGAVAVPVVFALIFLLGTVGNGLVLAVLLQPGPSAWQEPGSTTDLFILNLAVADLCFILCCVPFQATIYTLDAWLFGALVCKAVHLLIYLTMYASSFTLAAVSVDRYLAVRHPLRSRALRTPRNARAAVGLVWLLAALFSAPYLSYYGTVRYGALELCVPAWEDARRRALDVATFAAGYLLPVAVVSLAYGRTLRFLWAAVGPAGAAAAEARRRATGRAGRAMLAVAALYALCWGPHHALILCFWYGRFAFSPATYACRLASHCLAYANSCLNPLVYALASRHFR
V-ATPase pH: regulators of yeast V-ATPase proton pumping, primary screen, pHLuorin cytosolic pH fluorescence; 0.37% of 350,000 active; S. cerevisiae; response, % at 10 µM; in the data active = response mostly above about 7.3%, no sharp cut-off; inactive = mostly below about 5.4%; also: actives read high
Env fusion inh: inhibitors of HIV-1 Env-driven cell-cell fusion, primary screen, HeLa-JRFL effector, CEM21 target cells, luciferase; inhibition, % at 12.3 µM; 1.1% of 360,000 active; AID 651610, 2012;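 active = mean replicate inhibition score of at least 50 and every replicate individually at or above 50; inconclusive = only one of the two criteria met; inactive = mean below 50 and not all replicates reaching 50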
NR2E3 ag-1: inhibitors of NR2E3-RetCOR corepressor binding, primary screen, NR2E3 agonist project, biochemical, TR-FRET, GST-NR2E3, biotin-RetCOR; Photoreceptor-specific nuclear receptor (Homo sapiens), Q9Y5X4; 1536-well; inhibition of corepressor binding, % at 4.78 µM; 0.12% of 320,000 active; AID 2300, 2010;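 active = percent inhibition above the cutoff of mean plus 3 SD of all tested compounds, set per screening campaign, cut at about 20% in these data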
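Material: NR2E3–RetCOR corepressor complex / Amount: 1.35 nM GST-NR2E3 / Medium: Tris pH 7.5 / Compound: single nominal compound dose of 4.8 µM / Incubation: 5 h at 4 °C / Technique: TR-FRET, Eu(K)-anti-GST donor, streptavidin-D2 acceptor, ex 340, em 617/671 nm / Read-out basis: percent loss of FRET ratio relative to control wells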
NR2E3 ag-2: NR2E3 agonists in two-hybrid cells, primary screen, cell-based, luminescence, CHO-S, Gal4-NCOR/VP16-NR2E3. Photoreceptor-specific nuclear receptor (Homo sapiens), Q9Y5X4. luciferase. inhibition of corepressor binding, % at 3.98 µM. 0.35% of 360,000 active;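 active = inhibition above the mean of all tested compounds plus 3 SD, cut at about 70% in these data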;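 also: higher means lower luciferase signal from less NR2E3 corepressor binding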
GAA850 FXN act: FXN promoter activators, primary screen, cell-based, luciferase luminescence, HEK293 lucGAA850; HEK293 lucGAA850 FXN promoter luciferase reporter, 24 h; percent of 10 µM SAHA response; 0.56% of 360,000 active; AID 540364, 2011; activation, % at 6 µM;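 active = activation above the average of all compounds screened plus 3 SD, cutoff fixed separately per campaign, cut at about 7.5% in these data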
NR2E3 ag confirm: NR2E3 agonist confirmation in cells, cell-based, luminescence, CHO-S two-hybrid. shares compounds with NR2E3 ag-2. CHO-S mammalian two-hybrid NR2E3-NCOR, luciferase luminescence. inhibition, % at 3.98 µM. AID 624378, 2012. 51% of 2,300 active;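 active = average inhibition above a cutoff equal to the mean inhibition of all tested compounds plus one SD, cut at about 70% in these data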
VP16 counter: GAL4-VP16 reporter modulators, confirmation, counter-screen for NR2E3 agonist project, cell-based, luminescence, CHO-S, high throughput. shares compounds with NR2E3 ag-2. CHO-S GAL4-VP16 luciferase reporter. inhibition, % at 3.98 µM. 29% of 2,300 active;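 active = mean inhibition above a cutoff equal to the average over all tested compounds plus one standard deviation, cut at about 70% in these data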;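 also: luciferase from a UAS reporter driven by GAL4-VP16 transactivation; higher means less reporter light so more repression of VP16 activity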
Hits are given with their value; i = inactive; ? = inconclusive; nt = no result given.

SMILES	GalR3 antag	V-ATPase pH	Env fusion inh	NR2E3 ag-1	NR2E3 ag-2	GAA850 FXN act	NR2E3 ag confirm	VP16 counter
O=C(OCc1ccccc1)N(CCCCN(CCCNCc1ccccc1)C(=O)OCc1ccccc1)CCCNCc1ccccc1	i	i	i	nt	i	i	i	i
Fc1ccc2[nH]c3c(NCc4ccccc4)ncnc3c2c1	i	i	i	i	90	i	97	87
CCN(CC(=O)Nc1ccc2c(c1)OCCO2)C(=O)/C=C/c1ccccc1	i	i	i	i	i	i	nt	nt
c1ccc2c(c1)oc1c(NCc3ccc4c(c3)OCO4)ncnc12	nt	i	nt	i	73	i	90	75
CC(C)CNC(=S)N1CCC(c2nc(-c3ccc(F)cc3)no2)CC1	i	i	i	i	i	i	88.4	i
COc1cccc(NC(=O)N[C@@H]2CC[C@H](CC(=O)NCc3ccncn3)O[C@@H]2CO)c1	nt	nt	i	nt	nt	nt	nt	nt
COc1ccc(CCNC(=O)Cn2nc(C)c3c(C)n(-c4ccccc4)nc3c2=O)c(OC)c1	i	i	i	i	i	i	nt	nt
S=c1[nH]cnc2scc(-c3ccc(Br)cc3)c12	i	i	i	i	81	i	i	i
Cc1noc(C)c1NC(=O)N(C)C[C@@H]1Oc2ccc(NC(=O)Nc3ccc4c(c3)OCO4)cc2C(=O)N([C@H](C)CO)C[C@@H]1C	nt	nt	i	nt	nt	nt	nt	nt
CO[C@@H]1CN(C)C(=O)c2cc(NC(=O)c3ccccc3F)ccc2OC[C@H](C)N(C)C[C@@H]1C	nt	nt	i	nt	nt	nt	nt	nt
Cc1ccc(S(=O)(=O)NNC(=O)C2Cc3c(ccc4ccccc34)O2)cc1 (stereo not given)	i	i	i	i	i	i	i	i
Cc1cccc(-n2ncc3c(N(C)C4CCCCC4)ncnc32)c1	i	i	i	i	73	i	i	i
O=C(Nc1ccccc1)Nc1cc(Cl)cc(Cl)c1	i	i	nt	i	i	i	nt	nt
Cc1ccc(NC(=O)c2ccccc2NS(=O)(=O)c2ccc(Cl)s2)cc1S(=O)(=O)N1CCOCC1	i	i	i	i	90	i	99	78
C[C@H](CO)N1C[C@H](C)[C@H](CN(C)C(=O)Nc2ccccc2)OCCCC[C@H](C)Oc2ccc(NC(=O)Cc3ccccc3)cc2C1=O	nt	nt	i	nt	nt	nt	nt	nt
Cc1ccc(Cl)cc1N1CCN(C(=O)CN(C2CCCCC2)S(C)(=O)=O)CC1	i	i	i	i	i	i	i	i
CC(C)c1ccc(CNc2nc(NCC3CC3)nc3ccsc23)cc1	i	nt	i	nt	i	i	i	i
COc1ccc(NS(=O)(=O)c2ccc(NC(=O)C3CC3)cc2)cc1	i	i	i	i	i	i	i	i
CSc1ccc(S(=O)(=O)Nc2ccc3c(c2)OCCO3)cc1	i	i	i	i	i	i	nt	nt
CCOc1ccc(Nc2cc3n(c(=O)n2)CCc2cc(OC)c(OC)cc2-3)cc1	i	i	i	i	i	i	nt	nt
Cc1[nH]oc(=O)c1N=Nc1ccccc1	i	i	i	i	75	i	i	i
Cc1ccc(-c2nc3ncccn3c2Nc2ccccc2C)o1	i	i	i	i	i	i	nt	nt
Cc1ccc2cc3c(N)c(C(=O)N4CCOCC4)sc3nc2c1	i	i	i	i	i	i	nt	nt
Cc1noc(C)c1S(=O)(=O)Nc1ccc2c(c1)CC(=O)N([C@@H](C)CO)C[C@H](C)[C@@H](CN(C)S(=O)(=O)c1ccc(F)cc1)O2	nt	nt	i	nt	nt	nt	nt	nt
